Sampled rows, rich in hits. Any-hit rate of the full collection: about 2.4%.
S1P4 antagonist = S1P4 receptor antagonists, primary screen, cell-based | Sphingosine 1-phosphate receptor 4 (Homo sapiens), O95977 | S1P4-expressing cells, antagonist mode, reporter read-out | inhibition, % at 4.98 µM | 0.26% of 220,000 active; in the data active = inhibition above about 29%;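 note: 0% = wells stimulated with agonist and 100% = vehicle wells without agonist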
NPY-Y1 PAM-ag = NPY-Y1 receptor potentiators or agonists, primary screen, cell-based; AID 1304, 2008; Neuropeptide Y receptor type 1 (Homo sapiens), P25929; activation, % at 3.6 µM; 0.37% of 220,000 active; NPY-Y1 expressing cells, potentiator/agonist activation; in the data active = activation above about 33%, passing the limit was not always enough;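 note: cells stimulated with NPY at EC10 then isoproterenol at EC100; 0% = low agonist plus stimulus and 100% = saturating agonist plus stimulus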
NPY Y1 blocker = NPY-Y1 receptor antagonists, primary screen, cell-based; 1% of 200,000 active; AID 1040, 2008; HEK293-CNG Y1 cells, membrane potential fluorescence; NPY at EC95, then isoproterenol; Neuropeptide Y receptor type 1 (Homo sapiens), P25929; inhibition, % at 3.6 µM;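 active = inhibition above the campaign mean inhibition of all tested compounds plus 3 SD, cut at about 20% in these data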;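 note: 0% = DMSO wells given NPY plus isoproterenol and 100% = isoproterenol alone without NPY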
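Test system – HEK293 Y1/CNG channel cell line · Also added – NPY agonist 25 nM, then isoproterenol 1 µM plus Ro 20-1724 25 µM · Compound dosing – one concentration, 3.6 µM, in 0.4% DMSO · Schedule – compound incubation 1 h at room temperature, readout 45 min post-stimulation · Technique – fluorescence, membrane potential probe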
S1P4 ag = S1P4 receptor agonists, primary screen, cell-based. AID 1509, 2009. S1P4-expressing cell line, agonist reporter assay. activation, % at 4.98 µM. Sphingosine 1-phosphate receptor 4 (Homo sapiens), O95977. 0.35% of 220,000 active; in the data active = activation above about 11%;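 note: 0% = DMSO vehicle and 100% = reference agonist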
NPY-Y2 antag = NPY-Y2 receptor antagonists, primary screen, cell-based. Neuropeptide Y receptor type 2 (Homo sapiens), P49146. NPY-Y2 expressing cells, antagonist mode. inhibition, % at 2.7 µM. 0.99% of 140,000 active;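 note: 0% = vehicle with agonist challenge and 100% = reference antagonist with challenge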
Target sequence (P49146 whole entry, looked up): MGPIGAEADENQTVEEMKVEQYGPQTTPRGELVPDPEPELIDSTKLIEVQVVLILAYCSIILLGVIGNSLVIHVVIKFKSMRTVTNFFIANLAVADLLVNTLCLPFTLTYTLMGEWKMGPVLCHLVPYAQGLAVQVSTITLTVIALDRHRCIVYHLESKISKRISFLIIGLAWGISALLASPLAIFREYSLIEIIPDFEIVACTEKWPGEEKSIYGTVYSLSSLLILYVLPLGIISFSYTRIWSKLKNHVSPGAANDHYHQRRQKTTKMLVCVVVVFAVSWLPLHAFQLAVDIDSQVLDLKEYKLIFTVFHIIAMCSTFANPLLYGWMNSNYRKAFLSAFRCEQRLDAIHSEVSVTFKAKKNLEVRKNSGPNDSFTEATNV
NPY2 pot ag = NPY-Y2 potentiators or agonists, primary screen, cell-based. Neuropeptide Y receptor type 2 (Homo sapiens), P49146. cells expressing NPY-Y2, potentiator/agonist read-out. activation, % at 3.6 µM. 0.45% of 220,000 active; in the data active = activation above about 27%;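 note: cells stimulated with NPY near EC25 plus isoproterenol at EC100; 0% = vehicle plus submaximal agonist and 100% = vehicle plus saturating agonist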
NPY-Y1 ant conf = NPY-Y1 receptor antagonists, retest of hits, confirmation, HEK293-CNG cells, membrane potential fluorescence, triplicate. shares compounds with NPY Y1 blocker. cAMP; NPY challenge against isoproterenol-raised cAMP. inhibition, % at 3.6 µM. 21% of 1,200 active. AID 1254, 2008; in the data active = inhibition above about 20%;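 note: 0% = vehicle with agonist plus stimulus and 100% = stimulus alone without agonist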
NPY2 antag ctr = NPY-Y2 receptor antagonists, selectivity check, confirmation, counter-screen for NPY-Y1 antagonist project, HEK293-CNG cells, membrane potential fluorescence, triplicate; 28% of 1,200 active; AID 1255, 2008; antagonism; cells given NPY, then isoproterenol; shares compounds with NPY Y1 blocker; inhibition, % at 3.6 µM;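 note: 0% = DMSO with agonist challenge and 100% = reference antagonist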
* hit, by the source's call; . = no result given. Cut-off read from the data, not from the text of the source, unless noted: active = inhibition above about 17%; inactive = the rest.

SMILES	S1P4 antagonist	NPY-Y1 PAM-ag	NPY Y1 blocker	S1P4 ag	NPY-Y2 antag	NPY2 pot ag	NPY-Y1 ant conf	NPY2 antag ctr
CN(C)CC1CCCCC1OC(=O)/C=C/c1ccccc1 (configuration not stated)	8	-26	.	1	.	-3	.	.
O=C(Nc1ccc(CN2CCCCC2)cc1)c1cc(Br)ccc1Cl	-1	-14	8	-1	.	-9	.	.
Brc1ccc(-c2csc(N3CCOCC3)n2)cc1	1	13	0	0	.	7	.	.
Cc1ccc(-n2cccn2)c(CN2CCC(CO)(CCc3ccccc3)CC2)c1	-4	-29	45*	2	.	-15	20	19*
COc1ccc(N(C)S(=O)(=O)c2cccc(C(=O)NC3CCCCC3C)c2)cc1 (configuration not stated)	6	33	24*	0	.	-7	15	11
Cc1c2c(nc3c(C(=O)NC4CCCCC4C)cnn13)CCCC2 (configuration not stated)	0	-22	20*	2	8	-12	13	22*
CCCCS(=O)(=O)/C=C\C1C2C=CC(C2)C1S(=O)(=O)CCCC (configuration not stated)	10	9	3	-1	1	11	.	.
COc1cccc(CC2(CO)CCCN(Cc3c(C)cc(C)cc3-n3cccn3)C2)c1 (configuration not stated)	18	-37	38*	2	.	-39	24*	20*
CC(=O)N1CN(C2CC(C)(C)NC(C)(C)C2)Cc2c1sc1c2CCCC1	1	-22	0	-3	4	-6	.	.
Cc1ccc(-c2cc(C(=O)Nc3cc(C)on3)c3ccccc3n2)c(C)c1	22	-115	35*	0	9	-41	29*	51*
Cc1cc(Nc2ccc3c(c2)OCCO3)c2cc(Cl)ccc2n1	-19	-32	16	0	12	-13	.	.
CCOC(=O)c1ccc(Nc2ncnc3ccc(C)cc23)cc1	9	-8	45*	3	2	-9	0	5
COc1ccc(/C=C/CN2CCC(CO)(Cc3ccccc3Cl)CC2)cc1	0	-47	30*	-1	.	-22	13	18*
O=C1OC(c2ccccc2)/C(=C(/O)c2ccc(Cl)cc2)C1=O (configuration not stated)	7	-29	-4	-1	5	2	.	.
CCC(Oc1ccc2ccccc2c1)C(=O)O (configuration not stated)	-17	-1	21*	0	12	-31	7	7
CCc1cccc(CC)c1NC(=O)CN1CC(C)SC1=NC1CCCCC1 (configuration not stated)	-10	4	34*	0	13	6	34*	17*
c1ccc(CN(Cc2ccco2)C(c2ccncc2)c2nnnn2C2CCCC2)cc1 (configuration not stated)	-7	0	26*	1	6	-5	12	5
Cc1ccc(/C=N/OC(=O)c2nn(C)cc2Cl)cc1	-6	-6	14	2	.	0	.	.
Clc1ccc(CN2CCCCCCC2)cc1Cl	-3	-15	22*	1	7	-29	4	5
O=C(COc1ccccc1)Nc1ccccc1N1CCCCC1	-12	-61	11	1	11	-3	.	.
Cc1cccc(C)c1OCC(O)CNC(C)C (configuration not stated)	-7	-47	6	0	5	-8	.	.
COc1cc(CCN2C(=O)c3cccc4cccc(c34)C2=O)c(S(=O)(=O)NCCCO)cc1OC	-10	10	-1	0	1	0	.	.
C#Cc1ccc([C@H]2C=C(C(=O)N3CCN(Cc4ccc5c(c4)OCO5)CC3)O[C@@H](OCC)[C@@H]2CCCO)cc1	-6	3	-5	-1	.	14	.	.
COc1ccc(F)cc1C(=O)C1CCCN(Cc2cccn2-c2ccccn2)C1 (configuration not stated)	23	-29	35*	2	.	-27	23*	20*
Cc1cc(C)n(S(=O)(=O)c2ccc(C)c(C)c2C)n1	-21	25	2	0	5	-1	.	.
SMILES	S1P4 antagonist	NPY-Y1 PAM-ag	NPY Y1 blocker	S1P4 ag	NPY-Y2 antag	NPY2 pot ag	NPY-Y1 ant conf	NPY2 antag ctr
Cc1cccc(C)c1OC1(c2ccccc2)OC(=O)c2ccccc21 (configuration not stated)	-13	-10	22*	1	11	-20	6	7
Cc1noc(C)c1C(=O)N1CC(C)OC(C)C1 (configuration not stated)	-1	4	13	-3	1	1	.	.
Cc1ccc(NC(=S)NNC(=S)Nc2ccc(C)cc2C)cc1	-6	-3	22*	-1	.	-41	10	17*
CCN(CC)CCNC(=O)CSc1c2c(nc3cc(Cl)ccc13)CCCC2	4	7	-5	-1	.	3	.	.
Cn1c(COc2nnc(-c3ccc(Cl)cc3)c3ccccc23)nc2ccccc21	-7	3	39*	0	1	13	1	-1
CCOc1cc(CNCCCN2CCOCC2)cc(Br)c1OCC(=O)Nc1cccc(C(F)(F)F)c1	-7	-43	27*	1	12	-29	17	24*
Cc1ccc(C(C(=O)Nc2ccc3c(c2)OCO3)N(C)C(=O)Cc2c[nH]c3ccccc23)cc1 (configuration not stated)	-11	12	35*	0	1	4	-1	-5
COc1ccc(OCC(=O)O/N=C(\N)Cc2ccc(Cl)cc2)cc1	-3	-47	23*	0	10	-13	7	7
COC(=O)c1ccc(COC(=O)CNC(=O)c2ccco2)cc1	-27	0	9	-1	2	-4	.	.
COc1cccc2c3c(c(C)nc12)CCN3c1ccccc1	-4	-46	23*	-1	.	-21	19	21*

Screening data deposited in PubChem by The Scripps Research Institute Molecular Screening Center.
